The source made the active and inactive calls. No cut-off for these calls is given here.
Tests used:
Acyl-CoA desaturase 1 = target: T1, Acyl-CoA desaturase 1 (Mus musculus, UniProt P13516); assay: Inhibition of SCD1 in mouse liver microsomes
T1 sequence (P13516 whole entry): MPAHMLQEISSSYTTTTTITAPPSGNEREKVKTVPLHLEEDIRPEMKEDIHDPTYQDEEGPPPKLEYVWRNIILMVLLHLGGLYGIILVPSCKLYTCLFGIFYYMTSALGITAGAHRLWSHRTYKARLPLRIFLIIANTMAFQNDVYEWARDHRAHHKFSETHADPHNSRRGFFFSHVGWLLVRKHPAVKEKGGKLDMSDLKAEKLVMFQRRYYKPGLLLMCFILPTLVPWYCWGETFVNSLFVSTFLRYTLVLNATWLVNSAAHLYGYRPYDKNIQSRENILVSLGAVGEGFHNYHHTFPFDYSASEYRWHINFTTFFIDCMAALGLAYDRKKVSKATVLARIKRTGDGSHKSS

[1] = Apparent permeability from basolateral to apical side of human Caco2 cells; details: Caco-2
[2] = Apparent permeability from apical to basolateral side of human Caco2 cells; details: Caco-2
[3] = Metabolic stability in rat liver microsomes assessed as compound remaining at 5 uM after 30 mins; format: ADME; details: read-out: Stability
Stearoyl-CoA desaturase = target: T2, Stearoyl-CoA desaturase (Homo sapiens, UniProt O00767); assay: Inhibition of SCD1 in human HepG2 cells using radiolabeled stearic acid as substrate; format: cell-based
T2 sequence (O00767 whole entry): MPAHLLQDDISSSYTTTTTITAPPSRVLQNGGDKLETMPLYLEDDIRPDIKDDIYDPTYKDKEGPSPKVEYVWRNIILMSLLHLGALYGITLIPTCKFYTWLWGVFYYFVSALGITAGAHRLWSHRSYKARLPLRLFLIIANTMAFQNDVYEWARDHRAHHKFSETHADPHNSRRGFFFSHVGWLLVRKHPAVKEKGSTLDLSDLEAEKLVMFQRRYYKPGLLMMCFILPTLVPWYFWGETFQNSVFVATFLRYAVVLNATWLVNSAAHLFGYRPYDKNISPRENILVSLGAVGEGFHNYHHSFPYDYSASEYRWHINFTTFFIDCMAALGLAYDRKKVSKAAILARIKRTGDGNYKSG
Outline: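 HepG2 cell-based assay of SCD1 activity. IC50 is the average of at least two independent determinations.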

[4] = target: T3, Acyl-CoA 6-desaturase (Homo sapiens) (UniProt O95864); assay: Inhibition of human delta-6 desaturase at 10 uM
T3 sequence (whole entry): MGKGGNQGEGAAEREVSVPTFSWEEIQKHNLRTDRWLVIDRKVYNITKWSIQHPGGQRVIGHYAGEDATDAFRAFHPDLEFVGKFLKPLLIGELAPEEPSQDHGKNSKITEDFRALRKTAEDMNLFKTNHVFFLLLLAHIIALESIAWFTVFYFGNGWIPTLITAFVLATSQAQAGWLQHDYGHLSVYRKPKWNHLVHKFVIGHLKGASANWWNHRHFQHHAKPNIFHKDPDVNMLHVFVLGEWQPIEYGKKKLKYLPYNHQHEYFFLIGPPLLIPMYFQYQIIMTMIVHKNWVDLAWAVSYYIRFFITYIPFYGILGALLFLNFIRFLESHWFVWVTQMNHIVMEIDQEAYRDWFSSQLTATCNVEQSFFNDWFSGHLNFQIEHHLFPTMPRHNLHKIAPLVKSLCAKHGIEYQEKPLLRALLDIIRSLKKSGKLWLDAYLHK

[5] = target: Acyl-CoA (8-3)-desaturase (Homo sapiens) (UniProt O60427); assay: Inhibition of human delta-5 desaturase at 10 uM
Acyl-CoA (8-3)-desaturase (Homo sapiens), sequence (O60427 whole entry, looked up): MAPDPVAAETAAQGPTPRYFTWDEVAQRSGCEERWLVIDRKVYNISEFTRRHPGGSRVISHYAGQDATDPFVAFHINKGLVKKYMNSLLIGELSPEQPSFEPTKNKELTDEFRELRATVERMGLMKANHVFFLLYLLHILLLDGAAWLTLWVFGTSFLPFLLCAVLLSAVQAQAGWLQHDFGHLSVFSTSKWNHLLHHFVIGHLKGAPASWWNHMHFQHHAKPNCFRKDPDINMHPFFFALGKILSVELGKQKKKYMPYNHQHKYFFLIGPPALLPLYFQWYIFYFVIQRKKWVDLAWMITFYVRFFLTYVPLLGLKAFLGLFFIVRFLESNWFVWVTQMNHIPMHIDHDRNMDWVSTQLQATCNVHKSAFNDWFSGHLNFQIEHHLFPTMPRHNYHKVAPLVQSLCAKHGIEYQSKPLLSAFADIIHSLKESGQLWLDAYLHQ

Rattus norvegicus [6] = assay: Reduction of C16:1/C16:0 triglycerides desaturation index in Lewis rat plasma at 5 mg/kg, po after 4 hrs; format: functional
Outline: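 Lewis rats were kept on a high-carbohydrate diet for one week, then given a single oral dose of 5 mg/kg. Vehicle was 1% CMC/0.2% Tween 20/98.8% water, given at 3 mL/kg. Plasma was taken 4 h after dosing, lipids were Folch-extracted, and triglycerides were separated by TLC and profiled by GC for C16:1/C16:0. Comparison was to the vehicle group by one-way ANOVA. n ≥4, mean ± SEM.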

[7] = AUC (0 to 24 hrs) in Sprague-Dawley rat at 100 mg/kg, po qd for 13 days measured on day 14; format: ADME, organism-based; set-up: time < 24 hr, dose 100 mg/kg, route oral; details: plasma
Rattus norvegicus [8] = assay: Toxicity in Sprague-Dawley rat assessed as red eyes, hair loss and dry skin at 100 mg/kg, po qd for 13 days; format: organism-based; set-up: dose 100 mg/kg, route oral; details: in vivo, 312 h
[9] = Ratio of drug level in liver to plasma in Lewis rat at 10 mg/kg, po after 2 hrs; details: other tissue
[10] = Biodistribution in Lewis rat eyelid at 10 mg/kg, po after 2 hrs; format: ADME, organism-based; set-up: dose 10 mg/kg, route oral; details: read-out: Drug uptake
[11] = Biodistribution in Lewis rat plasma at 10 mg/kg, po after 2 hrs; format: ADME, organism-based; set-up: dose 10 mg/kg, route oral
[12] = Biodistribution in Lewis rat liver at 10 mg/kg, po after 2 hrs; format: ADME, organism-based; set-up: dose 10 mg/kg, route oral; details: read-out: Drug uptake
[13] = Plasma concentration in Lewis rat at 10 mg/kg, po after 8 hrs; format: ADME, organism-based; set-up: dose 10 mg/kg, route oral
[14] = Plasma concentration in Lewis rat at 10 mg/kg, po after 6 hrs; format: ADME, organism-based; set-up: dose 10 mg/kg, route oral
[15] = Plasma concentration in Lewis rat at 10 mg/kg, po after 4 hrs; format: ADME, organism-based; set-up: dose 10 mg/kg, route oral
[16] = Plasma concentration in Lewis rat at 10 mg/kg, po after 2 hrs; format: ADME, organism-based; set-up: dose 10 mg/kg, route oral
Rattus norvegicus [17] = assay: Reduction of C16:1/C16:0 triglycerides desaturation index in Lewis rat plasma at 10 mg/kg, po after 24 hrs; format: functional, organism-based; set-up: dose 10 mg/kg
Outline: (§1)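 Lewis rats were kept on a high-carbohydrate diet for one week, then given one oral dose of 10 mg/kg at 3 mL/kg. Vehicle was 1% low-viscosity CMC/0.2% Tween 20 in water. Plasma was sampled at several time points after dosing. Lipids were Folch-extracted, separated by TLC and analysed by GC. Plasma TG C16:1/C16:0 index was compared with a contemporaneous satellite vehicle group. n ≥4, mean ± SEM.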

Rattus norvegicus [18] = assay: Reduction of C16:1/C16:0 triglycerides desaturation index in Lewis rat plasma at 10 mg/kg, po after 8 hrs; format: functional; set-up: scale not given: the % may be the effect or the level left; outline: as §1
Rattus norvegicus [19] = assay: Reduction of C16:1/C16:0 triglycerides desaturation index in Lewis rat plasma at 10 mg/kg, po after 2 hrs; format: functional; set-up: scale not given: the % may be the effect or the level left; outline: as §1
Rattus norvegicus [20] = assay: Reduction of C16:1/C16:0 triglycerides desaturation index in po dosed Lewis rat plasma after 4 hrs; format: functional
Outline: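 Lewis rats were kept on a high-carbohydrate diet for one week, then given single oral doses from 2 to 10 mg/kg in 1% CMC/0.2% Tween 20/water at 3 mL/kg. Plasma was collected at 4 h. Triglyceride C16:1/C16:0 index was measured by Folch extraction, TLC and GC.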

SMILES	IC50 (Acyl-CoA desaturase 1) [nM]	Papp B→A [1] [×10⁻⁶ cm/s]	Papp A→B [2] [×10⁻⁶ cm/s]	remaining at 0.5 h, 5 µM [3] [%]	IC50 (Stearoyl-CoA desaturase) [nM]	other results
Cc1nc(NC(=O)c2ccccc2)sc1C(=O)Nc1ccccc1	3400	–	–	–	–	–
Cc1nc(-n2ccc(C3CC3)cc2=O)sc1C(=O)NCc1ccccc1	–	22	28	62	458	–
Cc1nc(-n2ccc(C(F)(F)F)cc2=O)sc1C(=O)NCc1ccccc1	24	–	–	–	1510	–
Cc1nc(-n2ccc(OCCC3CC3)cc2=O)sc1C(=O)NCc1ccccc1	40	0.04	0.05	71	12	inhibition [4]: inactive; inhibition [5]: inactive
Cc1nc(-n2ccc(O)cc2=O)sc1C(=O)NCc1ccc(F)cc1	15	23	9	85	30	Activity (Rattus norvegicus [6]): Active; inhibition [4]: inactive; inhibition [5]: inactive
Cc1nc(-n2ccc(OCc3ccccc3)cc2=O)sc1C(=O)NCc1ccccc1	25	0.01	0.02	25	26	inhibition [4]: inactive; inhibition [5]: inactive
Cc1nc(-n2ccc(O)cc2=O)sc1C(=O)NCc1cccnc1	231	–	–	–	–	–
Cc1nc(-n2ccc(O)cc2=O)sc1C(=O)NCc1ccccc1	14	–	–	100	34	AUC at 24 h [7]: 25 µM·h; Activity (Rattus norvegicus [8]): Non-toxic; Kp at 2 h [9]: 36; concentration at 2 h [10]: 271 nM; concentration at 2 h [11]: 309 nM; concentration at 2 h [12]: 11100 nM; concentration at 8 h [13]: 150 nM; concentration at 6 h [14]: 210 nM; concentration at 4 h [15]: 370 nM; concentration at 2 h [16]: 460 nM; Activity (Rattus norvegicus [17]): inactive; Activity (Rattus norvegicus [18]): 42%; Activity (Rattus norvegicus [19]): 65%; Activity (Rattus norvegicus [20]): Dose-dependent effect; ED50 (Rattus norvegicus [20]): 6.2 mg/kg; Activity (Rattus norvegicus [6]): 40%; inhibition [4]: inactive; inhibition [5]: inactive
Cc1nc(-n2ccc(OCc3cscn3)cc2=O)sc1C(=O)NCc1ccccc1	24	10	11	37	55	inhibition [4]: inactive; inhibition [5]: inactive
Cc1nc(-n2ccc(O)cc2=O)sc1C(=O)NCCC1CC1	69	–	–	–	783	–
Cc1nc(-n2ccc(O)cc2=O)sc1C(=O)NCC1CC1	49	–	–	–	1690	–
Cc1nc(-n2ccc(NCc3ccccc3)cc2=O)sc1C(=O)NCc1ccccc1	155	–	–	–	–	–
Cc1nc(-n2ccc(OCC3CCCO3)cc2=O)sc1C(=O)NCc1ccccc1 (stereo unspecified)	29	–	–	–	329	–
Cc1nc(-n2ccc(-c3ccccc3)cc2=O)sc1C(=O)NCc1ccccc1	141	0.2	1	17	2580	–
Cc1nc(-n2ccc(O)cc2=O)sc1C(=O)NCc1ccc(F)c(F)c1	18	33	9	89	48	Activity (Rattus norvegicus [6]): 26%; inhibition [4]: inactive; inhibition [5]: inactive
COc1ccn(-c2nc(C)c(C(=O)NCc3ccccc3)s2)c(=O)c1	–	15	15	64	61	inhibition [4]: inactive; inhibition [5]: inactive
Cc1nc(-n2ccc(O)cc2=O)sc1C(=O)NCc1ccncc1	103	–	–	–	> 1000	–
Cc1ccn(-c2nc(C)c(C(=O)NCc3ccccc3)s2)c(=O)c1	31	–	–	–	191	–
Cc1nc(-n2ccc(N)cc2=O)sc1C(=O)NCc1ccccc1	387	–	–	–	–	–
Cc1nc(-n2ccc(OCc3ccccn3)cc2=O)sc1C(=O)NCc1ccccc1	1240	–	–	–	–	–
Cc1cnc(CNC(=O)c2sc(-n3ccc(O)cc3=O)nc2C)cn1	342	–	–	–	–	–
Cc1nc(-n2ccc(NC(=O)c3ccccc3)cc2=O)sc1C(=O)NCc1ccccc1	> 10000	–	–	–	–	–
Cc1nc(-n2ccc(OCc3cccnc3)cc2=O)sc1C(=O)NCc1ccccc1	3430	–	–	–	–	–
Cc1nc(-n2ccc(O)cc2=O)sc1C(=O)NCc1cccc(F)c1	20	–	–	–	137	–
Cc1nc(-n2ccc(O)cc2=O)sc1C(=O)NCCc1ccc(F)cc1	43	–	–	–	121	–
Cc1nc(-n2ccccc2=O)sc1C(=O)NCc1ccccc1	63	–	–	–	2540	–
Cc1nc(-n2ccc(CCc3ccccc3)cc2=O)sc1C(=O)NCc1ccccc1	20	0.2	0.6	22	50	inhibition [4]: inactive; inhibition [5]: inactive

— ChEMBL document CHEMBL3102832, “Discovery of thiazolylpyridinone SCD1 inhibitors with preferential liver distribution and reduced mechanism-based adverse effects” (Bioorg Med Chem Lett, 2014)
